ChEMBL document CHEMBL3244185, “Synthesis and antiprotozoal activity of 2,5-bis(4-guanylphenyl)furans” (J Med Chem, 1977)
The source made the active and inactive calls. The calls are words filed in the database; no cut-off is given here.

Experiments:
Plasmodium berghei [1] = test: Antimalarial activity against Plasmodium berghei infected in mouse up to 640 mg/kg, sc administered 72 hrs post infection; type: functional, organism-based; parameters: dose 640 mg/kg
How it was run: (§1)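 Antimalarial screen in P. berghei-infected mice, doses in mg/kg. The read-out is the gain in mean survival time of treated animals over untreated controls. Toxicity is recorded at the dose levels tested.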

Mus musculus [2] = test: Toxicity in ICR/HA Swiss mouse infected with Trypanosoma rhodesiense CT assessed as mortality at 40 mg/kg; type: organism-based; parameters: dose 40 mg/kg; conditions: in vivo
How it was run: (§2)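 Mice, five per dosage level, each dosed in mg of compound per kg body weight. ΔMST is the increase in mean survival time of treated over untreated infected controls, in days. A cure is a 30-day survival increase over controls, with at most five cures per dose. Deaths attributed to compound toxicity were scored as toxic deaths.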

Mus musculus [3] = test: Toxicity in ICR/HA Swiss mouse infected with Trypanosoma rhodesiense CT assessed as mortality at 160 mg/kg; type: organism-based; parameters: dose 160 mg/kg; conditions: in vivo; how it was run: as §2
Mus musculus [4] = test: Toxicity in ICR/HA Swiss mouse infected with Trypanosoma rhodesiense CT assessed as mortality at 640 mg/kg; type: organism-based; parameters: dose 640 mg/kg; conditions: in vivo; how it was run: as §2
Plasmodium berghei [5] = test: Antimalarial activity against Plasmodium berghei infected in mouse assessed as increase in mean survival time at 640 mg/kg, sc administered 72 hrs post infection; type: functional; conditions: route subcutaneous
[6] = system: Trypanosoma brucei rhodesiense; test: Antitrypanosomal activity against Trypanosoma rhodesiense CT infected in ICR/HA Swiss mouse assessed as 30-day increase in survival time at 40 mg/kg relative to control; type: functional, organism-based; parameters: dose 40 mg/kg
How it was run: (§3)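 Mice infected with T. rhodesiense, dosed per mg of compound per kg body weight, five mice per dose level. A cure means survival extended 30 days beyond untreated controls, so at most five cures per dose. Non-curative effects are given as ΔMST, the gain in mean survival time in days versus controls. Toxic deaths are flagged separately.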

[7] = system: Trypanosoma brucei rhodesiense; test: Antitrypanosomal activity against Trypanosoma rhodesiense CT infected in ICR/HA Swiss mouse assessed as 30-day increase in survival time at 80 mg/kg relative to control; type: functional, organism-based; parameters: dose 80 mg/kg; how it was run: as §3
[8] = system: Trypanosoma brucei rhodesiense; test: Antitrypanosomal activity against Trypanosoma rhodesiense CT infected in ICR/HA Swiss mouse assessed as 30-day increase in survival time at 160 mg/kg relative to control; type: functional, organism-based; parameters: dose 160 mg/kg; how it was run: as §3
[9] = system: Trypanosoma brucei rhodesiense; test: Antitrypanosomal activity against Trypanosoma rhodesiense CT infected in ICR/HA Swiss mouse assessed as 30-day increase in survival time at 320 mg/kg relative to control; type: functional, organism-based; parameters: dose 320 mg/kg; how it was run: as §3
[10] = system: Trypanosoma brucei rhodesiense; test: Antitrypanosomal activity against Trypanosoma rhodesiense CT infected in ICR/HA Swiss mouse assessed as 30-day increase in survival time at 2.5 mg/kg relative to control; type: functional, organism-based; parameters: dose 2.5 mg/kg; how it was run: as §3
[11] = system: Trypanosoma brucei rhodesiense; test: Antitrypanosomal activity against Trypanosoma rhodesiense CT infected in ICR/HA Swiss mouse assessed as 30-day increase in survival time at 5 mg/kg relative to control; type: functional, organism-based; parameters: dose 5 mg/kg; how it was run: as §3
[12] = system: Trypanosoma brucei rhodesiense; test: Antitrypanosomal activity against Trypanosoma rhodesiense CT infected in ICR/HA Swiss mouse assessed as 30-day increase in survival time at 10 mg/kg relative to control; type: functional, organism-based; parameters: dose 10 mg/kg; how it was run: as §3
[13] = system: Trypanosoma brucei rhodesiense; test: Antitrypanosomal activity against Trypanosoma rhodesiense CT infected in ICR/HA Swiss mouse assessed as 30-day increase in survival time at 20 mg/kg relative to control; type: functional, organism-based; parameters: dose 20 mg/kg; how it was run: as §3
[14] = system: Trypanosoma brucei rhodesiense; test: Antitrypanosomal activity against Trypanosoma rhodesiense CT infected in ICR/HA Swiss mouse assessed as 30-day increase in survival time at 640 mg/kg relative to control; type: functional, organism-based; parameters: dose 640 mg/kg; how it was run: as §3
[15] = system: Trypanosoma brucei rhodesiense; test: Antitrypanosomal activity against Trypanosoma rhodesiense CT infected in ICR/HA Swiss mouse assessed as 30-day increase in survival time at 0.83 mg/kg relative to control; type: functional, organism-based; parameters: dose 0.83 mg/kg; how it was run: as §3
[16] = system: Trypanosoma brucei rhodesiense; test: Antitrypanosomal activity against Trypanosoma rhodesiense CT infected in ICR/HA Swiss mouse assessed as 30-day increase in survival time at 1.25 mg/kg relative to control; type: functional, organism-based; parameters: dose 1.25 mg/kg; how it was run: as §3
[17] = system: Trypanosoma brucei rhodesiense; test: Antitrypanosomal activity against Trypanosoma rhodesiense CT infected in ICR/HA Swiss mouse assessed as increase in mean survival time at 2.5 mg/kg; type: functional; how it was run: as §2
[18] = system: Trypanosoma brucei rhodesiense; test: Antitrypanosomal activity against Trypanosoma rhodesiense CT infected in ICR/HA Swiss mouse assessed as increase in mean survival time at 5 mg/kg; type: functional; how it was run: as §2
[19] = system: Trypanosoma brucei rhodesiense; test: Antitrypanosomal activity against Trypanosoma rhodesiense CT infected in ICR/HA Swiss mouse assessed as increase in mean survival time at 0.21 mg/kg; type: functional; how it was run: as §2
[20] = system: Trypanosoma brucei rhodesiense; test: Antitrypanosomal activity against Trypanosoma rhodesiense CT infected in ICR/HA Swiss mouse assessed as increase in mean survival time at 0.42 mg/kg; type: functional; how it was run: as §2
[21] = system: Trypanosoma brucei rhodesiense; test: Antitrypanosomal activity against Trypanosoma rhodesiense CT infected in ICR/HA Swiss mouse assessed as increase in mean survival time at 0.83 mg/kg; type: functional; how it was run: as §2
[22] = system: Trypanosoma brucei rhodesiense; test: Antitrypanosomal activity against Trypanosoma rhodesiense CT infected in ICR/HA Swiss mouse assessed as increase in mean survival time at 1.25 mg/kg; type: functional; how it was run: as §2
[23] = system: Trypanosoma brucei rhodesiense; test: Antitrypanosomal activity against Trypanosoma rhodesiense CT infected in ICR/HA Swiss mouse assessed as increase in mean survival time at 20 mg/kg; type: functional; how it was run: as §2
[24] = system: Trypanosoma brucei rhodesiense; test: Antitrypanosomal activity against Trypanosoma rhodesiense CT infected in ICR/HA Swiss mouse assessed as increase in mean survival time at 40 mg/kg; type: functional; how it was run: as §2
Mus musculus [25] = test: Toxicity in ICR/HA Swiss mouse infected with Trypanosoma rhodesiense CT assessed as mortality at 320 mg/kg; type: organism-based; parameters: dose 320 mg/kg; conditions: in vivo; how it was run: as §2
Mus musculus [26] = test: Toxicity in ICR/HA Swiss mouse infected with Trypanosoma rhodesiense CT assessed as mortality at 20 mg/kg; type: organism-based; parameters: dose 20 mg/kg; conditions: in vivo; how it was run: as §2
Plasmodium berghei [27] = test: Antimalarial activity against Plasmodium berghei infected in mouse assessed as increase in mean survival time at 320 mg/kg, sc administered 72 hrs post infection; type: functional; conditions: route subcutaneous
Mus musculus [28] = test: Toxicity in mouse infected with Plasmodium berghei at 640 mg/kg, sc administered 72 hrs post infection; type: organism-based; parameters: dose 640 mg/kg, route subcutaneous; conditions: in vivo; how it was run: as §1

| Structure (SMILES) | Activity (Plasmodium berghei [1]) | Activity [6] | Activity [7] | Activity [8] | Activity [9] | Activity [11] | Activity [12] | Activity [13] | further results |
| --- | --- | --- | --- | --- | --- | --- | --- | --- | --- |
| CN1CCN(C)[C+]1c1ccc(-c2ccc(-c3ccc([C+]4N(C)CCN4C)cc3)o2)cc1.[Cl-].[Cl-] | inactive |  |  |  |  |  |  |  | Activity (Mus musculus [2]): Toxic; Activity (Mus musculus [3]): Toxic; Activity (Mus musculus [4]): Toxic |
| [Cl-].[Cl-].c1cc([C+]2NCCN2)ccc1-c1ccc(-c2ccc([C+]3NCCN3)cc2)o1 |  | Active | Active | Active | Active |  |  |  | Survival (Plasmodium berghei [5]): 5 days |
| Cc1c(-c2ccc([C+]3NCC(C)N3)cc2)oc(-c2ccc([C+]3NCC(C)N3)cc2)c1C (stereo unspecified) | inactive |  |  |  |  |  |  |  |  |
| N=C(N)c1ccc(/C=C/c2ccc(C(=N)N)cc2O)cc1 |  | Active | Active | Active | Active | Active | Active | Active | Activity [10]: Active; Activity [14]: Active |
| CCN(CC)CCCN[C+](N)c1ccc(-c2ccc(-c3ccc([C+](N)NCCCN(CC)CC)cc3)o2)cc1 | inactive |  |  |  |  |  |  |  |  |
| Cc1cc(-c2ccc([C+](N)N)cc2)oc1-c1ccc([C+](N)N)cc1 | inactive | Active | Active | Active | Active | Active | Active | Active | Activity [15]: Active; Activity [16]: Active; Activity [10]: Active |
| CC1CN[C+](c2ccc(-c3ccc(-c4ccc([C+]5NCC(C)N5)cc4)o3)cc2)N1.[Cl-].[Cl-] (stereo unspecified) | inactive |  | Active | Active | Active |  |  |  | Activity [14]: Active; Survival [17]: 0.6 days; Survival [18]: 3.2 days |
| N=C(N)c1ccc(/C=C/c2ccc(C(=N)N)cc2)cc1 |  | Active | Active | Active | Active | Active | Active | Active | Activity [10]: Active; Activity [14]: Active |
| N[C+](N)c1ccc(-c2ccc(-c3ccc([C+](N)N)cc3)o2)cc1 | inactive | Active | Active | Active | Active | Active | Active | Active | Activity [14]: Active |
| CN1CCCN(C)[C+]1c1ccc(-c2ccc(-c3ccc([C+]4N(C)CCCN4C)cc3)o2)cc1.[Cl-].[Cl-] | inactive |  |  |  |  |  |  |  | Activity (Mus musculus [2]): Toxic; Activity (Mus musculus [3]): Toxic; Activity (Mus musculus [4]): Toxic |
| Cc1c(-c2ccc([C+](N)N)cc2)oc(-c2ccc([C+](N)N)cc2)c1C | inactive | Active | Active | Active | Active | Active | Active | Active |  |
| NNC(=O)c1ccc(-c2ccc(-c3ccc(C(=O)NN)cc3)o2)cc1 | inactive |  |  |  |  |  |  |  |  |
| N[C+](N)c1ccc(-c2cc(Cl)c(-c3ccc([C+](N)N)cc3)o2)cc1 | inactive |  |  |  |  | Active | Active | Active | Activity [16]: Active; Activity [10]: Active |
| N[C+](N)c1ccc(-c2oc(-c3ccc([C+](N)N)cc3)c(Cl)c2Cl)cc1.[Cl-].[Cl-] | inactive | Active | Active | Active | Active |  | Active | Active | Survival [19]: 0.2 days; Survival [20]: 0.4 days; Survival [21]: 0.8 days; Survival [22]: 2 days; Survival [17]: 6.2 days |
| CN1CCN[C+]1c1ccc(-c2ccc(-c3ccc([C+]4NCCN4C)cc3)o2)cc1.[Cl-].[Cl-] | inactive |  | Active |  |  |  |  |  | Survival [23]: 1.1 days; Survival [24]: 5.5 days; Activity (Mus musculus [3]): Toxic; Activity (Mus musculus [25]): Toxic; Activity (Mus musculus [4]): Toxic |
| N=C(N)c1ccc(OCCCCCOc2ccc(C(=N)N)cc2)cc1 |  | Active | Active | Active | Active | Active | Active | Active | Activity [14]: Active |
| Cc1c(-c2ccc([C+]3NCCN3)cc2)oc(-c2ccc([C+]3NCCN3)cc2)c1C.[Cl-].[Cl-] | inactive | Active | Active | Active | Active |  |  | Active | Activity [14]: Active; Survival [22]: 1.8 days; Survival [17]: 18 days |
| CN1CCCN[C+]1c1ccc(-c2ccc(-c3ccc([C+]4NCCCN4C)cc3)o2)cc1.[Cl-].[Cl-] | inactive |  |  |  |  |  |  |  | Survival [17]: 0.3 days; Survival [18]: 0.7 days; Activity (Mus musculus [26]): Toxic; Activity (Mus musculus [2]): Toxic; Activity (Mus musculus [3]): Toxic; Activity (Mus musculus [4]): Toxic |
| Cc1c(-c2ccc([C+]3NCCCN3)cc2)oc(-c2ccc([C+]3NCCCN3)cc2)c1C.[Cl-].[Cl-] | inactive | Active | Active |  |  |  | Active | Active | Survival [22]: 3.2 days; Activity (Mus musculus [25]): Toxic; Activity (Mus musculus [4]): Toxic |
| Cc1c(-c2ccc([C+](N)N)cc2)oc(-c2ccc([C+](N)N)cc2)c1Cl.[Cl-].[Cl-] | inactive | Active | Active | Active | Active | Active | Active | Active | Survival [19]: 2.1 days |
| Cl.Cl.c1cc(-c2ccc(-c3ccc(C4=NCCCN4)cc3)o2)ccc1C1=NCCCN1 |  | Active | Active | Active |  |  |  | Active | Survival (Plasmodium berghei [27]): 12 days; Activity (Mus musculus [28]): Toxic |
